In PMC3106293 (Xenobiotica; the fate of foreign compounds in biological …, 2009):
Where two headings read alike, the source gives them in different places.

Experiments:
hSULT1A1 [1] = target: T1, hSULT1A1 (Homo sapiens, UniProt P50225); assay: Sulfation of flavonoids by recombinant hSULT1A1; assay type: in vitro ADME
[2] = tested on: sulfotransferases (SULTs) in human intestine cytosol; assay: Sulfation of flavonoids by human intestine cytosol; assay type: in vitro ADME; conditions: for Km at 30 min: male, human, human intestine cytosol, pH 6.2
Summary of the method: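 Cytosol (50 μg) from a person was incubated in 50 mM sodium phosphate pH 6.2 with 5 mM pNPS, 20 μM PAPS and test compound at 1 μM up to 1000 μM (upper limit varying by compound). After 30 min at 37°C, the reaction was stopped with 0.25 M Tris pH 8.7 and read at 401 nm. Product formation was linear with time. Km came from a Michaelis–Menten fit; means ± SD of three determinations.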

hSULT2A1 = target: T2, hSULT2A1 (Homo sapiens, UniProt Q06520); assay: Inhibition of DHEA sulfation by recombinant hSULT2A1; assay type: biochemical; conditions: for Inhibition of hSULT2A1-catalysed DHEA sulfation (in words): substrate 2 μM DHEA, concentration range 1–1000 μM
T2 sequence (Q06520 1-285): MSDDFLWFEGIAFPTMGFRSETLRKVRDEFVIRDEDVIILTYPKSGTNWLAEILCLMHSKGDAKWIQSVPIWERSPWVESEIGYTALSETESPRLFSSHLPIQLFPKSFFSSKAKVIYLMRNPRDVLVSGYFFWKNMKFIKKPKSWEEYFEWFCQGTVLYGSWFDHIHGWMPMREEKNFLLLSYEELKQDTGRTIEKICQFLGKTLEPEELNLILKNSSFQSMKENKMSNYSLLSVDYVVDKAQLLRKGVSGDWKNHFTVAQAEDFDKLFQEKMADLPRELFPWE
Summary of the method: (§1)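 Test compound was added in DMSO (1% v/v final). Labelled substrates: [14C]2-naphthol 0.1 mM for hSULT1A1, [3H]DHEA 2 μM for hSULT2A1, [3H]oestradiol 0.15 μM for hSULT1E1. Incubated 30 min at 37°C, stopped with Tris pH 8.7, chloroform-extracted twice, aqueous phase scintillation-counted. IC50 from Hill-slope fit; three determinations.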

[3] = tested on: human intestine cytosolic SULTs; assay: Inhibition of oestradiol sulfation by human intestine cytosol; assay type: biochemical; conditions: read-out: IC50, Oestradiol sulfation, Cytosol, substrate 0.15 μM oestradiol
Summary of the method: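 [3H]oestradiol (0.15 μM final) sulfation by 100 μg intestine cytosol from a person. Buffer 50 mM Tris (pH 6.2) with 20 μM PAPS. Test compound in DMSO (1% v/v final), 0.01–1000 μM. Reaction 30 min at 37°C, quenched with 0.25 M Tris (pH 8.7), chloroform-extracted twice, aqueous phase counted by scintillation. IC50 from a Hill-slope fit; mean ± SD of three determinations.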

hSULT1A3 [4] = target: T3, hSULT1A3 (Homo sapiens, UniProt P0DMM9); assay: Inhibition of dopamine sulfation by recombinant hSULT1A3; assay type: biochemical
T3 sequence (P0DMM9 whole entry): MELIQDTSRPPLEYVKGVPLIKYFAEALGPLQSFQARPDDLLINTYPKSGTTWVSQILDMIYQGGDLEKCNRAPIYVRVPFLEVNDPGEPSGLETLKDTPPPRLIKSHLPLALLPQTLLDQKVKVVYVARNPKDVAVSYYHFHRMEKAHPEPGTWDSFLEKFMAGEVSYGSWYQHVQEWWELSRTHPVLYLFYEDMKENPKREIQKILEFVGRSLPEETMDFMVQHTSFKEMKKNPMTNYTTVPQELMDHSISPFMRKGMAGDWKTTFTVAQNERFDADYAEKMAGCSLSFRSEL

[5] = tested on: human intestine cytosol (SULT1A1 and SULT1A3); assay: Inhibition of 2-naphthol sulfation by human intestine cytosol; assay type: biochemical; conditions: read-out: IC50, 2-Naphthol sulfation, Cytosol, substrate 100 μM 2-naphthol
Summary of the method: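 Radioactive assay in 50 mM Tris (pH 6.2) with 20 μM PAPS and [14C]2-naphthol (0.1 mM final). Enzyme source: 100 μg intestine cytosol from a person. Test compound in DMSO (1% v/v final), 0.01–1000 μM. Incubated 30 min at 37°C, stopped with 0.25 M Tris (pH 8.7), extracted twice with chloroform, aqueous phase scintillation-counted. IC50 fitted with a Hill-slope equation; mean ± SD of three determinations.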

hSULT1A1 [6] = target: T1, hSULT1A1; assay: Inhibition of oestradiol sulfation by recombinant hSULT1A1; assay type: biochemical
hSULT1A3 [7] = target: T3, hSULT1A3; assay: Sulfation of flavonoids by recombinant hSULT1A3
hSULT1E1 = target: T4, hSULT1E1 (Homo sapiens, UniProt P49888); assay: Inhibition of oestradiol sulfation by recombinant hSULT1E1; assay type: biochemical; conditions: for Inhibition of hSULT1E1-catalysed oestradiol sulfation (in words): substrate 0.15 μM oestradiol, concentration range 1–1000 μM
T4 sequence (P49888 1-294): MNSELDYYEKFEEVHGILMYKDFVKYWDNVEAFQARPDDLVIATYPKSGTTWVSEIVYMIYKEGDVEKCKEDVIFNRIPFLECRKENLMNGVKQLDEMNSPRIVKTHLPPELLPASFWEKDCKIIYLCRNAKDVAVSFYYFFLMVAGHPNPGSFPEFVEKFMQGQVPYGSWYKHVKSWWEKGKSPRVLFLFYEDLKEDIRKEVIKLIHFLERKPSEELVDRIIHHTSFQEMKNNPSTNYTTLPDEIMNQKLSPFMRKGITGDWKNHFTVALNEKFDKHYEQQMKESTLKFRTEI
Summary of the method: as §1

hSULT1A1 [8] = target: T1, hSULT1A1; assay: Inhibition of 2-naphthol sulfation by recombinant hSULT1A1; assay type: biochemical
Summary of the method: as §1

[9] = flavonoid as substrate, substrate inhibition equation (2)
[10] = flavonoid as substrate, Michaelis–Menten equation (1), 1–1000 μM catechin, 1–1000 μM epicatechin, 1–128 μM hesperetin, 1–32 μM eriodictyol
[11] = flavonoid as substrate, substrate inhibition equation (2), listed as hesperetin
[12] = flavonoid as substrate, substrate inhibition equation (2), listed as catechin
[13] = substrate inhibition constant of flavonoid sulfation, equation (2)

T1 sequence (P50225 whole entry): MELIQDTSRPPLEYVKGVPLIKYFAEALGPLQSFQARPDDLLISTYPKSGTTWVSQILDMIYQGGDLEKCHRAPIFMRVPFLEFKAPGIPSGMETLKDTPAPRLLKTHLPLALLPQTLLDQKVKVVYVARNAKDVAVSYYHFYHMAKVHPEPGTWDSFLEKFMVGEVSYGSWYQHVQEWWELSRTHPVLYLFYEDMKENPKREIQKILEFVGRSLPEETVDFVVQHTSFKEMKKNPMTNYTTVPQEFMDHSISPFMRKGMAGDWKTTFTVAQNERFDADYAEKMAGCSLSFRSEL

Row | Vmax (hSULT1A1 [1]; [9]) | SMILES | Ki (hSULT1A1 [1]) | Vmax [2, 10] | Km at 30 min [2] | IC50 [3] | IC50 (hSULT1A3 [4]) | IC50 [5] | Ki (hSULT1A3 [7]) | Vmax (hSULT1A3 [7]; [9]) | IC50 (hSULT1A1 [8]) | IC50 (hSULT2A1) | IC50 (hSULT1E1) | other results
1 | 188 nmol/mg/min | Oc1cc(O)c2c(c1)O[C@H](c1ccc(O)c(O)c1)[C@H](O)C2 [Epicatechin, (−)epicatechin] | 8.7 ± 3.07 µM | 4.2 ± 0.2 nmol/mg/min | 149 ± 9.2 µM | 22.7 ± 5.6 µM | 117 ± 12.9 µM | 157 ± 37.6 µM | 9.5 ± 0.21 µM | 442 nmol/mg/min | 42.5 ± 8.5 µM | – | – | Inhibition of hSULT2A1-catalysed DHEA sulfation (in words) (hSULT2A1; listed as (−)epicatechin): did not significantly inhibit; Inhibition of hSULT2A1-catalysed DHEA sulfation (in words) (hSULT2A1; listed as epicatechin): not inhibited; IC50 (hSULT1A1 [6]): 6.1 ± 1 µM; Inhibition of hSULT1E1-catalysed oestradiol sulfation (in words) (hSULT1E1; listed as (−)epicatechin): did not significantly inhibit; Inhibition of hSULT1E1-catalysed oestradiol sulfation (in words) (hSULT1E1; listed as epicatechin): not inhibited
2 | – | COc1ccc([C@@H]2CC(=O)c3c(O)cc(O)cc3O2)cc1O [Hesperetin] | 3.7 ± 0.11 µM | 8.9 ± 0.3 nmol/mg/min | 66 ± 3.3 µM | 3.6 ± 0.4 µM | 20.8 ± 8.1 µM | 32.2 ± 3.6 µM | 4.2 ± 0.06 µM | 303 ± 5.8 nmol/mg/min | 23.4 ± 5.75 µM | 152 ± 14.9 µM | 90.4 ± 11.5 µM | Vmax (hSULT1A1 [1]; [11]): 92.7 nmol/mg/min; Vmax (hSULT1A3 [7]; [11]): 303 nmol/mg/min
3 | 187 ± 9.9 nmol/mg/min | Oc1cc(O)c2c(c1)OC(c1ccc(O)c(O)c1)C(O)C2 (single isomer, unassigned; (+)) [Catechin, (+)catechin] | – | 6.7 ± 0.02 nmol/mg/min | – | 10.1 ± 1.7 µM | – | 67.1 ± 6.3 µM | – | 342 ± 8.2 nmol/mg/min | – | – | – | Km (hSULT1A1 [1]; [9]): 165 ± 8.1 µM; Vmax (hSULT1A1 [1]; [12]): 187 nmol/mg/min; Ki (hSULT1A1 [1]; [13]): 6.37 ± 0.22 µM; Km [2, 10]: 104 ± 7.3 µM; Inhibition of hSULT2A1-catalysed DHEA sulfation (in words) (hSULT2A1; listed as (+)Catechin): did not significantly inhibit; Inhibition of hSULT2A1-catalysed DHEA sulfation (in words) (hSULT2A1; listed as catechin): not inhibited; IC50 (hSULT1A3 [4]; read-out: IC50, Dopamine sulfation by hSULT1A3, substrate 50 μM dopamine): 82.5 ± 31.5 µM; IC50 (hSULT1A1 [6]; read-out: IC50, Oestradiol sulfation, hSULT1A1, substrate 0.15 μM oestradiol): 2.6 ± 0.4 µM; Km (hSULT1A3 [7]; [9]): 236 ± 5.6 µM; Vmax (hSULT1A3 [7]; [12]): 342 nmol/mg/min; Ki (hSULT1A3 [7]; [13]): 8 ± 0.29 µM; Inhibition of hSULT1E1-catalysed oestradiol sulfation (in words) (hSULT1E1; listed as (+)catechin): did not significantly inhibit; Inhibition of hSULT1E1-catalysed oestradiol sulfation (in words) (hSULT1E1; listed as catechin): not inhibited; IC50 (hSULT1A1 [8]; read-out: IC50, 2-Naphthol sulfation, hSULT1A1, substrate 100 μM 2-naphthol): 8.4 ± 3.3 µM

Row | SMILES | Vmax (hSULT1A1 [1]; [9]) | Ki (hSULT1A1 [1]) | Vmax [2, 10] | Km at 30 min [2] | IC50 [3] | IC50 (hSULT1A3 [4]) | IC50 [5] | Ki (hSULT1A3 [7]) | Vmax (hSULT1A3 [7]; [9]) | IC50 (hSULT1A1 [8]) | IC50 (hSULT2A1) | IC50 (hSULT1E1) | other results
4 | O=C1C[C@@H](c2ccc(O)c(O)c2)Oc2cc(O)cc(O)c21 [Eriodictyol, eriodictyol] | 98.6 nmol/mg/min | 6.1 ± 0.14 µM | 19.4 ± 2.4 nmol/mg/min | 220 ± 28 µM | 11.8 ± 2 µM | 14.7 ± 8.9 µM | 28.9 ± 4.1 µM | 4.6 ± 0.02 µM | 269 nmol/mg/min | 15.2 ± 0.9 µM | 139 ± 8.8 µM | 677 ± 120 µM | –
